In the library only some 1.5% were active in any assay of this set; here they are far more common.
FLuc inhib CS = firefly luciferase enzyme inhibitors, primary screen, artefact control for luciferase-based inhibitor screens, biochemical, luminescence, ATPLite. Luciferin 4-monooxygenase (Photinus pyralis), P08659. 10 min. inhibition, % at 10 µM. 1.5% of 200,000 active. AID 1006, 2008;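 active = inhibition above about 50% when tested at 10 µM, limit read from the data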
Target sequence (P08659 whole entry, looked up): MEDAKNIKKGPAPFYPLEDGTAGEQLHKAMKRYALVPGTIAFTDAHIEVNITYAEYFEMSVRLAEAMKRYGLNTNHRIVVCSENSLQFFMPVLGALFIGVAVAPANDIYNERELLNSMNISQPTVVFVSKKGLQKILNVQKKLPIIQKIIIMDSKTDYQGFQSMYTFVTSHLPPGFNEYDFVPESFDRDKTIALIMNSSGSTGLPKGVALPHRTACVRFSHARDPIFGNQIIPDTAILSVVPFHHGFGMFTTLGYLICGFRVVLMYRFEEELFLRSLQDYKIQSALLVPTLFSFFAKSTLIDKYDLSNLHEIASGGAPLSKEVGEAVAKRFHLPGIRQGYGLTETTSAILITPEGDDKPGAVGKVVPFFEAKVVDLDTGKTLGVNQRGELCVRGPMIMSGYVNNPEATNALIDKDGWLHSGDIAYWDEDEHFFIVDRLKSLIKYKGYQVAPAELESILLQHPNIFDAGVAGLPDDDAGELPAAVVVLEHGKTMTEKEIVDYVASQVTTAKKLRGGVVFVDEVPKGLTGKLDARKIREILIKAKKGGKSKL
FLuc act counter = FLuc activators, initial screening, artefact control for FLuc-dependent activation tests, biochemical, ATPlite luminescence; Luciferin 4-monooxygenase (Photinus pyralis), P08659; ATPlite luciferase biochemical, 10 min; 0 = ATP-free wells, 1 = DMSO control; activation factor at 10 µM; 200,000 tested, under 10 active;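 active = luciferase activation factor, scaled between plate controls, of at least 2 with compound at 10 µM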
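Assay system: Luciferase/luciferin detection reagent, cell-free biochemical luciferase assay / Also added: ATP substrate / Schedule: 10 min at ambient temperature / Measured by: luminescence measurement of luciferase light output / Benchmarks: low control with PBS replacing ATP, high control enzyme plus ATP without compound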
PPC-1+TRAIL kill = compounds killing PPC-1 cancer cells with TRAIL present, primary screen, TRAIL potentiator project, ATPLite luminescence, uHTS; PPC-1 cells + TRAIL, ATPLite viability luminescence; cell killing (% activity), % at 4 µM or 5 µM; 0.41% of 220,000 active; AID 1443, 2008;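 active = cell killing above 50% in the first pass at 4 µM, then a duplicate retest at 5 µM averaging 50% or more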
C8 TRAIL sens = viability loss with TRAIL in NB7+C8 cells, primary screen, TRAIL sensitizer project, cell-based, ATPlite luminescence | inhibition (viability loss, TRAIL sensitization), % at 10 µM | 1% of 360,000 active | AID 624354, 2012;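 active = compounds causing at least 50% loss of cell viability in the single-dose screen, relative to plate controls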
PPC1 cytotox = cytotoxicity in PPC-1 cells, confirmation, cytotoxicity control for TRAIL apoptosis potentiator project, cell-based, ATP content luminescence. PPC-1 viability, ATPlite luminescence, overnight. cytotoxicity, % at 5 µM. 50% of 1,200 active. shares compounds with PPC-1+TRAIL kill;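 active = reconfirmed compounds whose average cytotoxicity reaches 50% or more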
Each line names hits and unclear results; the compound was inactive in the other large screens (follow-up assays come after a bar, where shown).

C(=N\Nc1nc(-c2ccccn2)nc2ccccc12)/c1ccccc1	PPC-1+TRAIL kill 69.0 (no result: FLuc inhib CS, FLuc act counter, C8 TRAIL sens) | PPC1 cytotox 73.4
Cc1ccc(NC(CC(=O)c2ccccc2)C(=O)O)cc1Cl (configuration not stated)	none (no result: FLuc inhib CS, FLuc act counter)
O=C(/C=C\Nc1ccc2c(c1)OCO2)c1ccc2c(c1)OCO2	FLuc inhib CS 89.3, PPC-1+TRAIL kill 85.2, C8 TRAIL sens 83.4 | PPC1 cytotox 84.2
Cn1c(C(=O)Nc2ccc3c(c2)OCO3)cc2sccc21	FLuc inhib CS 53.2 | PPC1 cytotox inactive
O=C1c2ccccc2C(=O)C1c1ccnc2ccccc12	FLuc inhib CS 91, PPC-1+TRAIL kill 86, C8 TRAIL sens 90 | PPC1 cytotox 87
Brc1ccc(-c2nc(N/N=C/c3cccnc3)c3ccccc3n2)cc1	FLuc inhib CS 95.9, PPC-1+TRAIL kill 88.2, C8 TRAIL sens 91.3 | PPC1 cytotox 86.9
Cc1ccc(-c2nnc(SCC(=O)Nc3ccccc3F)o2)cc1	PPC-1+TRAIL kill 76, C8 TRAIL sens 72 | PPC1 cytotox 70
Cc1c(Cl)cccc1NC(=O)Cn1cc(C(F)(F)F)cc(Cl)c1=O	none
Cc1ccc(NCc2ccccc2O)c(C)c1	none | PPC1 cytotox inactive
O=C(/C=C\Nc1ccc2c(c1)OCO2)c1cccs1	FLuc inhib CS 96.0, PPC-1+TRAIL kill 81.9, C8 TRAIL sens 78.4 | PPC1 cytotox 81.6
Cc1ccc(NC(=O)N2CCc3ccccc32)cc1	FLuc inhib CS 90, PPC-1+TRAIL kill 67, C8 TRAIL sens 63 | PPC1 cytotox 65
CCc1nnc(NC(=O)CCC(=O)NC2CC2)s1	none (no result: FLuc inhib CS, FLuc act counter, PPC-1+TRAIL kill)
O=C1NC[C@H](CCCCN2C[C@H](Cc3ccccc3)N(CCc3ccc(O)cc3)C(=O)C2=O)N(CCC2CCCCC2)C1=O	none (no result: FLuc inhib CS, FLuc act counter, PPC-1+TRAIL kill)
Cn1c(-c2ccccc2)c(/C=N/NC(=O)c2ccc(O)cc2)c2ccccc21	none (no result: FLuc inhib CS, FLuc act counter)
Cc1[nH]c(C)c(S(=O)(=O)N(Cc2ccccc2)C(C)C)c1C(=O)N1CCCC1	none (no result: FLuc inhib CS, FLuc act counter, PPC-1+TRAIL kill)
NC(=O)c1ccccc1NC(=O)c1cccc(C(=O)Nc2ccccc2C(N)=O)n1	none (no result: FLuc inhib CS, FLuc act counter, PPC-1+TRAIL kill)
Cc1ccccc1C(=O)Nc1ccc2c(c1)OCO2	FLuc inhib CS 74.1 | PPC1 cytotox 51.9
C(=N\Nc1nc(-c2cccnc2)nc2ccccc12)/c1ccccc1	none (no result: FLuc inhib CS, FLuc act counter)
CN(C)/C=N/c1sc2c(c1C#N)CCCC2	none
Cc1cccc(-c2nc(CN3CCN(C(=O)C4CCCO4)CC3)cs2)c1 (configuration not stated)	none (no result: FLuc inhib CS, FLuc act counter, PPC-1+TRAIL kill)
COc1cccc(/C=N/Nc2nc(-c3cccnc3)nc3ccccc23)c1	none (no result: FLuc inhib CS, FLuc act counter)
CCNC(=O)C1CCCN(C(=O)c2ccc3c(c2)OCO3)CC1 (configuration not stated)	none (no result: FLuc inhib CS, FLuc act counter, PPC-1+TRAIL kill)
Cc1cccc(S(=O)(=O)NNC(=O)c2sc(C)nc2C)c1	none
Cc1cc(/C=C2\C(=O)NN(c3ccccc3)C2=O)c(C)n1-c1ccccc1O	none (no result: FLuc inhib CS, FLuc act counter)
O=C(Oc1ccc(-c2cnc3ccccc3n2)cc1)c1ccco1	none
O=C(CNC(=O)N1CC(=O)Nc2ccccc21)Nc1nccs1	none (no result: FLuc inhib CS, FLuc act counter, PPC-1+TRAIL kill)
